# SUMO1 PPI mod: modulators of human SUMO1-mediated protein-protein interactions; 360,000 compounds, 0.33% hits; SUMO1 binding to a labelled peptide, TR-FRET, 1 h; inhibition, % at 20 µM; P63165; in the data active = inhibition above about 37%
# CSN deneddyl inh: CSN deneddylation inhibition | Purified CSN, SCF-Nedd8-OG deneddylation, fluorescence polarization | Q92905 | 360,000 compounds, 0.38% hits | inhibition, % at 12.5 µM | AID 651999;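 active = pattern-corrected inhibition above about 35%, with an unprinted fluorescence ratio check between 0.5 and 1.5, limit read from the data, passing the limit was not always enough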;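 also: 0% = enzyme with substrate and 100% = substrate without enzyme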
# Target sequence (Q92905 whole entry, looked up, one chain of several): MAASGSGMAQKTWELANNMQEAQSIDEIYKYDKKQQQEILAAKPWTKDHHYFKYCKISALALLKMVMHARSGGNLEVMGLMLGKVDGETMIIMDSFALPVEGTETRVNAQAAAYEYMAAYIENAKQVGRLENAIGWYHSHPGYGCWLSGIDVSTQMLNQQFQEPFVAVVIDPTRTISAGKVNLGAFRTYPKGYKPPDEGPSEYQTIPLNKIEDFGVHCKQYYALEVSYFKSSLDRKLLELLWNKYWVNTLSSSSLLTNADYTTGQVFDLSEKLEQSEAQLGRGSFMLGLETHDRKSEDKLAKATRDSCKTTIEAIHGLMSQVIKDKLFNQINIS
#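 Test system: purified human Csn5 enzyme expressed in HEK293T cells. Amount: 0.24 nM enzyme. Reagent: SCFSkp2-Nedd8OG substrate at 10 nM final. Schedule: 90 min incubation of compound, enzyme and substrate at room temperature. Detection: fluorescence polarization. Read-out: % inhibition of substrate cleavage by Csn5.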
# STEP inh: inhibitors of human striatal-enriched phosphatase STEP; inhibition, % at 20 µM; 360,000 compounds, 0.25% hits; recombinant STEP, OMFP fluorogenic substrate, fluorescence; AID 588621;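 active = inhibition at 20 µM, scaled per plate between control wells, above about 37%, limit read from the data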;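 also: 0% = DMSO with enzyme and substrate and 100% = substrate only without enzyme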
#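 System: isolated STEP enzyme; schedule: 20 min enzyme reaction at room temperature, protected from light; medium: Bis-Tris buffer pH 6.0, 2.5 mM DTT, 0.005% Tween 20; signal: fluorescence, 480/540 nm; dosing: single compound dose of 20 µM, 1% DMSO final; also added: OMFP substrate, 25 µM final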
# DNMT1 inh: blocks human DNA methyltransferase DNMT1. DNMT1 molecular beacon, Hinp1I cleavage, fluorescence. inhibition (reported as % activation of signal), % at 10 µM. 360,000 compounds, 0.83% hits; in the data active = inhibition above about 50%
# LMPTP block: blocks human LMPTP phosphatase. recombinant LMPTP-A, OMFP fluorogenic substrate, fluorescence intensity. inhibition, % at 20 µM. 360,000 compounds, 0.22% hits. AID 651560;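 active = compounds that cut the enzyme signal by at least half of the control window in the single-dose screen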;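 also: plate controls were DMSO wells with enzyme plus substrate for no effect and substrate without enzyme for full effect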
# Target sequence (P24666 whole entry, looked up): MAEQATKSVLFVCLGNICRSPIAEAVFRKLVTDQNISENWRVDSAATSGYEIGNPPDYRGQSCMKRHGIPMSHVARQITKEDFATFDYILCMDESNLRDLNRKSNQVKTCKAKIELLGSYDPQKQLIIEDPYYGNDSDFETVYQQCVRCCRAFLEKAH
#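 Test system: LMPTP-A phosphatase enzyme. Amount: LMPTP-A at 0.625 nM final in the reaction. Reagent: OMFP substrate, 400 µM final. Times: 50 min at room temperature. Signal: endpoint fluorescence intensity from OMFP dephosphorylation. Read-out basis: % inhibition. Benchmarks: no-enzyme and uninhibited controls.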
# Scp-1 inhibitor: inhibitors of human Scp-1 phosphatase; Q9GZU7; Recombinant Scp1, phosphopeptide, malachite green phosphate absorbance; inhibition, % at 20 µM; 340,000 compounds, 0.88% hits;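 active = inhibition above about 50% at 20 µM, limit read from the data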;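 also: plate controls were DMSO wells with enzyme for no effect and wells lacking enzyme for full effect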
#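 Test system: SCP-1 phosphatase catalytic domain, residues 76-261 | Compound dosing: One concentration, 20 µM, with 1.0% DMSO | Schedule: 45 min room-temperature reaction, 5 min colour, 30 min stabiliser | Detection: Absorbance at 630 nm | Read-out basis: % inhibition of SCP-1 phosphate liberation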
# Scp1 confirm: Scp-1 (human) inhibition, single-dose confirmed. shares compounds with Scp-1 inhibitor. recombinant SCP-1 catalytic domain, phosphate release, malachite green absorbance. inhibition, % at 20 µM. 2,500 compounds, 61% hits;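 also: plate controls were DMSO with enzyme for no effect and buffer wells lacking enzyme for full effect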
# MG interference: counter-screen for Scp-1 inhibitors: colorimetric interference; shares compounds with Scp-1 inhibitor; Colorimetric interference counterscreen, malachite green absorbance 630 nm; apparent inhibition (interference), % at 20 µM; 2,500 tested, under 10 active; AID 540313;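 also: compounds added after enzyme reaction finished so only phosphate colour detection is probed; plate controls were DMSO wells with completed Scp-1 reaction for no effect and substrate wells lacking enzyme for full effect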
# Scp1 DSF: Scp-1 (human) binding by thermal shift | AID 540329 | 1,500 compounds, 25% hits | Recombinant SCP1, Sypro Orange thermal shift Tm | shares compounds with Scp-1 inhibitor | thermal shift relative to vanadate control, % at 40 µM;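 active = substances whose mean melting-temperature shift, as a percentage of the reference inhibitor's shift, reaches about 5.3%, limit read from the data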;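 also: 0% = Tm of DMSO wells and 100% = Tm with sodium orthovanadate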
# * = called active by the depositor; · = no result shown. An excerpt weighted towards active compounds, which were near 2% of everything screened.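 The calls were made as follows, unless noted: active = inhibition of at least 30% at 20 µM; inactive = the rest.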
SMILES,SUMO1 PPI mod,CSN deneddyl inh,STEP inh,DNMT1 inh,LMPTP block,Scp-1 inhibitor,Scp1 confirm,MG interference,Scp1 DSF
CCCCCC(O)CCCC(=O)O (stereo not drawn),-3.4,-2.2,-0.6,1.1,0.5,-6.3,·,·,·
Cc1cc2c(NC(=O)Nc3ccccc3)cccc2nn1,-12.2,1.8,2.1,-5.5,0.4,-0.7,·,·,·
CCOC(=O)c1cnc2nc(NCc3ccc(OCc4ccccc4)cc3)[nH]n2c1=O,7.0,1.8,3.5,0.6,-1.1,70.5*,91.2*,0.3,0.1
NS(=O)(=O)c1ccc(N=Nc2ccc(O)c3ncccc23)cc1,-37.2,4.6,1.3,-9.6,24.6,-7.7,·,·,·
CC1=CC(C)C2COC(c3ccc[n+](C)c3)C1C2C (stereo not drawn),-4.5,4.3,-0.2,2.3,-1.5,95.5*,-3.2,-9.8,·
C=CCN1C(=O)c2ccc(C(=O)N(C)CC(=O)Nc3ccccc3Br)cc2C1=O,-21.6,0.8,0.2,-0.6,-1.3,-10.0,·,·,·
Cc1nn(-c2ccccc2)c(=S)c2ccccc12,3.0,1.9,-4.0,0.4,-2.8,-5.7,·,·,·
CCC(C)c1ccccc1NC(=O)c1[nH]c(C)c(C(C)=O)c1C (stereo not drawn),-4.3,5.4,-1.1,0.8,0.1,53.9*,-5.0,-8.2,·
N#CC1=C(N)n2c(s/c(=C\c3ccco3)c2=O)=C(C#N)C1c1ccco1 (stereo not drawn),31.9,55.0,10.7,95.0*,11.1,63.1*,70.8*,-5.2,17.6*
CC(C)(C)C(c1nc2ccccc2[nH]1)n1c(-c2cccc(S(C)(=O)=O)c2)nc2ccccc21 (stereo not drawn),3.2,-7.4,·,·,2.3,·,·,·,·
O=C1CC(=O)N(Cc2cccs2)C(=O)N1,-3.9,12.4,0.9,-8.9,-0.1,-2.9,·,·,·
CC1(c2ccccc2)NC(=O)N(CC(=O)N2CCN(S(=O)(=O)c3ccccc3[N+](=O)[O-])CC2)C1=O (stereo not drawn),-7.0,2.5,2.8,2.3,-0.5,50.2*,8.6,-12.0,·
Cc1nc(SCC2(C)CC2(Cl)Cl)n[nH]1 (stereo not drawn),-0.7,0.8,0.2,0.6,0.5,-5.3,·,·,·
COc1cccc(NC(=O)c2cc(-c3ccco3)nc3ccccc23)c1,2.2,5.3,8.3,17.2,4.0,66.1*,31.4*,-5.7,2.1
Cc1c(C(=O)O)sc2nc(/C=C/c3cccc(F)c3)[nH]c(=O)c12,-7.5,1.1,7.3,4.2,0.2,81.0*,21.1,-5.4,·
N#CCCN(C(=O)COC(=O)C1=NNC(=O)CC1)c1ccccc1,-0.6,2.5,-0.2,-0.5,-1.4,1.3,·,·,·
Cc1ccc(-c2cc(C(=O)Nc3cccnc3)c3ccccc3n2)o1,0.4,11.9,1.3,50.5*,2.2,60.1*,57.4*,-1.0,5.7*
S=C1NC[C@H](Cc2ccccc2)N1CCCCC1CCCCC1,4.2,1.7,0.3,-10.4,2.0,-0.2,·,·,·
COc1ccccc1N1CCN(C(=O)C(C)CS(=O)(=O)c2ccc3c(c2)NC(=O)CS3)CC1 (stereo not drawn),28.6,1.6,6.7,42.9,0.3,58.8*,63.2*,-1.9,-1.0
C[N+]1(CCOS(=O)C23CC4CC(CC(C4)C2)C3)CCOCC1 (stereo not drawn),2.8,4.1,-2.9,-0.5,-2.3,105.0*,-5.3,-6.8,·
Cc1ccc(C(=O)Nc2ccc(N3CCN(C(=O)c4ccco4)CC3)cc2)c(Cl)c1,-1.6,-5.4,2.8,-11.7,1.9,68.1*,-10.8,-10.4,·

# Bioassay records (PubChem BioAssay)
